# Shown are actives, neighbours in structure and some others; about 2.1% of the full set was active somewhere.
# CXCR6 inh: inhibitors of human CXCR6 receptor | O00574 | CHO-K1 PathHunter CXCR6 beta-arrestin, luminescence | inhibition, % at 20 µM | 360,000 tested, 0.36% active | AID 602244; in the data active means inhibition above about 34%, passing the limit was not always enough;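 further: antagonist mode with CXCL16 agonist at 10 nM final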
# EBI2 block: blocks human EBI2 receptor beta-arrestin signaling; P32249; EBI2 beta-arrestin recruitment, luminescence, 7a,25-OHC stimulated; inhibition, % at 5 µM; 360,000 tested, 0.81% active; AID 651636; in the data active means inhibition above about 38%;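 further: enzyme fragment complementation signal reports receptor beta-arrestin coupling in cells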
# APJ antagonist: blocks the human apelin receptor APJ; P35414; CHO-K1 APJ beta-arrestin complementation, luminescence; inhibition, % at 20 µM; 330,000 tested, 0.32% active; AID 2521;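 active means inhibition above about 40% at 20 µM, limit read from the data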;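 further: cells challenged with 10 nM apelin-13 agonist together with compound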
# Target sequence (P35414 whole entry, looked up): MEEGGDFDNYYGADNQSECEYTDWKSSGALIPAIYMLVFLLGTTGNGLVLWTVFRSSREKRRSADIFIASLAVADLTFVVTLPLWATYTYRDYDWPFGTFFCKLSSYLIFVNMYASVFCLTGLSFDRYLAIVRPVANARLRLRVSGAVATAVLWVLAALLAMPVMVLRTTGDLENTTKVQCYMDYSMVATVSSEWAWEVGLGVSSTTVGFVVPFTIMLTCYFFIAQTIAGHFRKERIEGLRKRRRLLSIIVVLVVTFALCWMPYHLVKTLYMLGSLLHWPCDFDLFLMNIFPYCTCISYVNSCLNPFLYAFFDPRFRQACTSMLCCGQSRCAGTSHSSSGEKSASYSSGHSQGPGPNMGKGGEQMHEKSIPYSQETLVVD
# CCR6 antagonist: CCR6 (human) receptor antagonism | CHO-K1 CCR6 PathHunter beta-arrestin, luminescence, CCL20-stimulated | AID 493098 | 340,000 tested, 0.49% active | inhibition, % at 20 µM;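 active means compounds whose inhibition of the agonist-driven luminescence signal at 20 µM reaches about 50%, limit read from the data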;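 further: cells stimulated with CCL20 at 14 nM final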
# m5-HT2A agonist: activates the mouse 5-HT2A serotonin receptor. 360,000 tested, 0.66% active. P35363. CHO-K1 mHTR2A beta-arrestin complementation, luminescence; percent of 30 µM serotonin response. activation, % at 7.6 µM;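 active means activation above a run cutoff, the mean activation of all tested compounds plus 3 SD, cut at about 14% in these data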
# APJ agonist: activates the human apelin receptor APJ. activation, % at 20 µM. P35414. AID 2520. CHO-K1 APJ PathHunter beta-arrestin, luminescence; 0% DMSO wells, 100% apelin. 330,000 tested, 0.11% active;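 active means activation more than six SD over the plate average, tested at 20 µM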
#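 Assay system – PathHunter CHO-K1 APJ (AGTRL-1) beta-arrestin reporter cells · Compound – one dose, 20 µM compound, 1% DMSO · Timing – compound 90 min 25 °C, reagent 1 h · Measured by – luminescence from split beta-galactosidase complementation, Galacton Star/Emerald II substrate · Measure – beta-arrestin recruitment to APJ as agonist activity, luminescent signal · Benchmarks – DMSO vs Apelin-13 10 nM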
# EBI2 conf: EBI2 (human) antagonism, single concentration confirmation | shares compounds with EBI2 block | EBI2 beta-arrestin luminescence, 7a,25-OHC antagonism | inhibition, % at 5 µM | 2,400 tested, 29% active | AID 651997;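 active means inhibition of at least 50%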
# EBI2 agonist: EBI2 agonism counter-screen; shares compounds with EBI2 block; EBI2-expressing cells, agonist mode, luminescence, 60 min; 0% vehicle, 100% 7α,25-dihydroxycholesterol control; activation, % at 5 µM; 2,400 tested, under 10 active;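 active means activation of at least 50%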
# bGal cs: inhibits E. coli beta-galactosidase, counter-screen for EBI2 antagonists. AID 652176. 2,400 tested, 1% active. purified beta-galactosidase, luminescent Galacton Star, 15 min. inhibition, % at 5 µM. shares compounds with EBI2 block;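 active means replicate-average signal at least 3 plate SD below neutral wells, shown as high inhibition, flagging enzyme-inhibiting false positives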;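 further: higher means stronger loss of beta-gal luminescence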
# Hits are given with their value; i = inactive; nt = not tested or not shown.
SMILES,CXCR6 inh,EBI2 block,APJ antagonist,CCR6 antagonist,m5-HT2A agonist,APJ agonist,EBI2 conf,EBI2 agonist,bGal cs
CC1=C(C(=O)OCC2CCCO2)C(c2ccsc2)C2=C(CCCC2=O)N1 (stereo unspecified),i,i,i,i,i,i,nt,nt,nt
CCC(C)[C@H](NC(=O)C1CC(=O)N(c2ccc3c(c2)OCCO3)C1)C(=O)NC1CCCC1 (stereo partly specified),i,i,i,i,i,i,nt,nt,nt
Cc1ccc(Cn2nnc3c(=O)[nH]c(C4CCN(S(=O)(=O)c5ccccc5F)CC4)nc32)cc1,i,i,i,i,i,i,nt,nt,nt
CC(C)N(CC(N)=O)c1ccc(S(=O)(=O)N2CCCC2)cn1,i,i,i,i,i,i,nt,nt,nt
CCOc1ccc(Br)cc1S(=O)(=O)Nc1ccc(C(=O)Nc2ccc(C)cc2)cc1,i,56,i,i,i,i,i,i,i
O=C(NCc1ccc(F)cc1)C1CCN(S(=O)(=O)c2ccc(Cl)cc2)CC1,i,i,i,i,i,i,nt,nt,nt
COc1ccc2[nH]c(C(=O)N3CCC(Cc4ccccc4)CC3)cc2c1,i,83.9,i,i,i,i,51.3,i,i
O=C1C(=Cc2cccc(O)c2O)SC(=S)N1CCCN1CCOCC1,i,i,nt,nt,i,nt,nt,nt,nt
O=C(O)CCC(=O)N(Cc1ccco1)C1CC(=O)N(c2ccccc2)C1=O (stereo unspecified),i,i,i,i,i,i,nt,nt,nt
O=C(/C=C/c1ccc(Cl)cc1)Nc1ccc(N2CCCCC2)cc1,i,44,i,i,i,i,i,i,i
O=C(O)C1CCCN(C(=O)c2cccc3ccccc23)C1 (stereo unspecified),i,i,i,i,i,i,nt,nt,nt
O=C(Nn1c(-c2ccncc2)nc2ccccc2c1=O)c1ccccc1Br,i,i,i,i,i,i,nt,nt,nt
CC1=C(C(=O)OCC2CCCO2)C(c2cccc(C(F)(F)F)c2)C2=C(CC(c3ccco3)CC2=O)N1 (stereo unspecified),i,53,i,i,i,i,i,i,i
Cc1ccc(S(=O)(=O)N2CCN(C(=O)COc3ccc(Br)cc3)CC2)cc1,i,93.6,i,i,i,i,72.5,i,i
C=CCC1(CC=C)CCCN1C(=O)C1CCC(=O)N(CCc2ccc(OC)cc2)C1 (stereo unspecified),i,57.4,i,i,i,i,i,i,i
CC[C@]12c3[nH]c4ccccc4c3CCN1C(=O)C(CC(=O)NCCN1CCOCC1)C[C@@H]2C(=O)N1CCN(C(=O)c2ccco2)CC1 (stereo partly specified),i,i,i,i,i,i,nt,nt,nt
CCOC(=O)N1CCN(C(=O)c2cc(-c3ccc(F)cc3)[nH]c2C)CC1,i,89,i,i,i,i,86,i,i
COc1ccc(CNc2oc(COc3ccccc3Cl)nc2C#N)cc1,i,i,i,i,i,i,nt,nt,nt
N#C/C(=C/c1ccc(-c2ccccc2)o1)c1nc(-c2cccs2)cs1,i,i,nt,i,i,nt,nt,nt,nt
CCCN(CCC)C(=O)C1CCN(c2ccc(S(=O)(=O)N3CCOCC3)cc2[N+](=O)[O-])CC1,i,62,i,i,i,i,i,i,i
COc1cc(F)c(C2=CC(=O)C[C@H](c3ccc(Cl)cc3)C2)cc1F,i,58,i,i,i,i,i,i,i
O=C(c1cc(-c2cccs2)nc2ccccc12)N1CCN(CCO)CC1,i,i,i,i,i,i,nt,nt,nt
COC(=O)c1ccc(CSc2nnc(Nc3ccc(C)cc3)s2)o1,i,38,i,i,i,i,i,i,i
CC(=O)Oc1oc(-c2ccccc2)nc1C=Nc1ccccc1,i,i,i,i,i,i,nt,nt,nt
COCCN1C(=O)c2cc(C(=O)Nc3cccc(F)c3)ccc2C1Nc1cccc(F)c1 (stereo unspecified),i,75,i,i,i,i,i,i,i
